Most compounds without a hit are left out; they make up all but 2.2% or so of the library.
Diaphorase act – compounds boosting diaphorase resazurin reduction – biochemical, uHTS, resorufin fluorescence, counter-screen for diaphorase-coupled primary assays, primary screen | AID 1229, 2008 | Diaphorase/resazurin coupled assay, 16 min; stronger effect = higher value; 1 = vehicle wells, 0 = NADH-free wells | activation factor at 20 µM | 0.005% of 190,000 active;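 active = diaphorase activity raised at least twofold by the compound at 20 µM; inactive = activation factor below 2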
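Test system: Clostridium kluyveri diaphorase, purified enzyme. Buffer or medium: 50 mM HEPES pH 7.4 buffer plus MgCl2 and Tween 20. Also added: 0.114 mM NADH and 0.1 mM resazurin, final amounts. Dosing: compound 20 µM once, DMSO 1%. Schedule: 16 min enzyme reaction, ambient temperature. Detection: fluorescence of resorufin, 544 nm excitation, 590 nm emission.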
PMI act – activators of human PMI, primary screen, biochemical, fluorescence intensity, near-Km mannose 6-phosphate; Mannose-6-phosphate isomerase (Homo sapiens), P34949; purified human PMI, coupled resazurin fluorescence, 20 min; stronger effect = higher value; 1 = vehicle control, 0 substrate-free wells; activation factor at 20 µM; 0.005% of 190,000 active; AID 1214, 2008;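 active = activation factor of 2 or more at 20 µM, relative to plate controls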
PMI act satM6P – human PMI activators, high substrate, primary screen, biochemical, fluorescence intensity, near-saturating mannose 6-phosphate; activation factor at 20 µM; coupled PMI enzyme assay, resazurin fluorescence, 20 min; stronger effect = higher value; 1 = untreated enzyme, 0 = substrate-free blank; 0.34% of 190,000 active; AID 1216, 2008; Mannose-6-phosphate isomerase (Homo sapiens), P34949;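 active = activation factor of 2 or more at 20 µM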
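assay system = human phosphomannose isomerase with PGI, G6PDH, diaphorase coupling enzymes | quantity = 15 ng/mL PMI | incubation = enzyme reaction with compound 20 min at room temperature | medium = HEPES pH 7.4 buffer with MgCl2 and Tween-20 | compound dosing = one concentration, 20 µM, in 1% DMSO | measured by = Diaphorase-driven resazurin-to-resorufin fluorescence, excitation 544, emission 590 nm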
G6PDH CS – L. mesenteroides G6PDH inhibitors, counter-screen for G6PDH-coupled screening assays, biochemical, Leuconostoc mesenteroides enzyme. glucose-6-phosphate dehydrogenase [Leuconostoc mesenteroides]. Purified L. mesenteroides G6PDH, diaphorase/resazurin coupled fluorescence, 45 min. inhibition, % at 5 µM. 0.12% of 200,000 active. AID 1020, 2008; in the data active = inhibition above about 50%
ROMK mod – ROMK potassium channel modulators, primary screen, cell-based, thallium flux, MLSMR library; 2% of 130,000 active; Tet-inducible ROMK, thallium flux fluorescence; actives lie on both sides; B-score at 10 µM;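 active = signal ratio slope over the read window, or its plate-corrected B-score, at least 3 SD from the plate mean, either direction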;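 note: B-score of the F/F0 ratio slope over 7 to 12 s after thallium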
Target sequence (P48048 whole entry, looked up): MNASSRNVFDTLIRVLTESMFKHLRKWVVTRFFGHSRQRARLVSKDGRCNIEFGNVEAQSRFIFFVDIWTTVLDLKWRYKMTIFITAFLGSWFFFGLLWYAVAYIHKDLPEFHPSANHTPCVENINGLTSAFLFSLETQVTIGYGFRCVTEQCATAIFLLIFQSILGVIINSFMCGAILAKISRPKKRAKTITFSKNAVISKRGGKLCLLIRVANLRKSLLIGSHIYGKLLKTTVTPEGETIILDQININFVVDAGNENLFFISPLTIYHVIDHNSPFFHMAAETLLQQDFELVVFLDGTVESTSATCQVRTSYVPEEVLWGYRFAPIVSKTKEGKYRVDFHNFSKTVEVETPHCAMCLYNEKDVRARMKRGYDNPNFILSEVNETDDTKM
Diaph inh CS – diaphorase inhibitors and chemical oxidizers, primary screen, counter-screen for diaphorase-coupled primary assays, biochemical, uHTS, resorufin fluorescence. 0.69% of 190,000 active. diaphorase resazurin-to-resorufin fluorescence, NADH, 16 min; bacterial (C. kluyveri) enzyme, not human. inhibition, % at 20 µM;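 active = primary screen inhibition at 20 µM above a set limit, cut at about 50% in these data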;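 note: plate controls were DMSO with full reaction for no effect and wells lacking NADH for full effect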
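Benchmarks: positive control wells lacking NADH, neutral wells with DMSO only. System: bacterial diaphorase enzyme (C. kluyveri). Input: 0.14 U/mL diaphorase, enzyme working solution. Detection: resorufin fluorescence, excitation 544 nm, emission 590 nm. Times: 16-min room-temperature incubation before reading.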
ROMK hit retest – ROMK channel modulator hit retest, confirmation, cell-based, thallium flux, duplicate, resupplied hits; 54% of 3,000 active; fluorescence ratio; stronger effect = lower value; shares compounds with ROMK mod; normalized thallium flux (F/F0 slope) at 10 µM;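 active = Flux at 10 µM at least 3 SD below or above vehicle control mean in one or both replicates; inconclusive = no clear call, values can overlap the other calls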
* marks the source's active call; other numbers are inactive results; ? = inconclusive; . = no result given.

SMILES	Diaphorase act	PMI act	PMI act satM6P	G6PDH CS	ROMK mod	Diaph inh CS	ROMK hit retest
CC(C)(C)NC(=S)N/N=C\c1ccc(-c2ccc([N+](=O)[O-])cc2)o1	.	.	.	.	-3.5*	.	0.048*
CCCc1cc(=O)[nH]c(SCC(=O)Nc2sc3c(c2C#N)CCC(C)C3)n1 (centres undefined)	0.7	1	0.9	3	0.15	30	.
CCOC(=O)CSc1nc2c(sc3ccccc32)c(=O)n1CCCN1CCOCC1	0.7	0.8	0.8	-31	-0.63	30	.
NC(=O)c1sc2nccc(Nc3ccccc3)c2c1N	0.8	1.2	1.8	-13	.	23	0.06*
CCN1C(=O)/C(=C\C(=O)c2cccs2)c2cc(Br)ccc21	0.8	0.9	0.8	1	-2.2	20	.
COc1ccc2c(c1OC)C(=O)OC2Nc1nc(-c2cc3ccccc3oc2=O)cs1 (centres undefined)	0.9	0.9	0.9	-13	.	7	0.04*
CC1CCC(C(C)C)C(OC(=O)Cn2c(-c3ccc(Cl)cc3)[n+](C)c3ccccc32)C1 (centres undefined)	.	.	.	.	-8*	.	0.043*
COc1ccc(NS(=O)(=O)c2cc(NC(=O)c3ccco3)ccc2N2CCCC2)cc1	0.9	0.8	0.9	-17	.	14	.
COc1cccc(CC2(CO)CCCN(Cc3c(C)cc(C)cc3-n3cccn3)C2)c1 (centres undefined)	0.9	0.9	1	14	-3.7*	6	0.055*
COc1c(O)c(O)c2oc(-c3ccccc3)cc(=O)c2c1OC	0.5	0.8	0.9	21	.	49	.
C=CCn1c(C)cc(C(=O)COC(=O)c2ccc3c(c2)NC(=O)CS3)c1C	0.9	1	0.8	3	0.96	12	.
CC(=O)N/N=C/c1cc(C(C)(C)C)cc(/C=N/NC(C)=O)c1O	.	.	.	11	-3*	.	0.055*
COc1cccc(CC(NC(C)=O)C(=O)NC2CCN(c3c(Cc4ccccc4)c(C)nc4ncnn34)CC2)c1 (centres undefined)	1.1	1	1.1	0	-0.74	-6	0.093
CSc1nnc(SCC#N)s1	.	.	.	.	0.58	.	.
COc1cccc(C2=NOC(C(=O)NCc3ccccc3)C2)c1 (centres undefined)	0.8	0.9	0.9	5	.	19	.
CCCCn1c(=N)n(CC(O)COc2cccc(C)c2)c2ccccc21 (centres undefined)	0.8	0.9	0.9	1	-5.8*	23	0.051*
Cc1nc(C)n(CC(=O)N2CCCC(C(=O)c3ccc(C(F)(F)F)cc3)C2)n1 (centres undefined)	0.6	1	1	15	0.98	40	.
O=C(NCCO)C1CCN(S(=O)(=O)c2ccc(F)cc2)CC1	0.9	0.9	0.9	0	-6.9*	10	0.073
O=C(COC(=O)/C=C/c1ccc(S(=O)(=O)N2CCOCC2)cc1)NCc1ccc(F)cc1	0.9	0.9	1	-1	5*	9	0.09
O=C(C[n+]1cc(-c2ccc(Br)cc2)n2c1CCCCC2)c1ccccc1	1	1	0.9	9	-3*	1	0.068*
CC(=O)Nc1cccc(C(=O)/C=C/c2ccc(N(C)C)cc2)c1	0.9	1	0.8	-4	-3.7*	12	0.048*

Compound activity: PubChem, several laboratories
